Experimental data gathered from unrelated publications.
Protocols differ between the studies behind these lines.
Target: Casein kinase I isoform gamma-3 (CSNK1G3, Homo sapiens, UniProt Q9Y6M4)

| SMILES | test | conditions | measurement | result |
| --- | --- | --- | --- | --- |
| Cc1ccc(Nc2nccc(N(C)c3ccc4c(C)n(C)nc4c3)n2)cc1S(N)(=O)=O | enzyme activity, inhibitor | 0.3 µM | inhibition | -8% |
| Cc1cc(-n2nc(Cc3cc(F)cc(C(F)(F)F)c3)nc2C)ccc1C(N)=O | cell-free assay, competition with immobilised ligand | 1 µM | remaining binding | 95% |
| CNC(=O)c1cc(Oc2ccc(NC(=O)Nc3ccc(Cl)c(C(F)(F)F)c3)cc2)ccn1 | enzyme activity, inhibitor | 0.3 µM | inhibition | -4% |
| CC(C)(C)c1nc(-c2cccc(NS(=O)(=O)c3c(F)cccc3F)c2F)c(-c2ccnc(N)n2)s1 | enzyme activity, inhibitor, radiometric | 1 µM | remaining activity | 91% |
| O=C(NC[C@@H]1[C@H]2CN(C(=O)OCc3cc(C(F)(F)F)cc(C(F)(F)F)c3)C[C@@H]12)c1ccc2[nH]nnc2c1 | cell-free assay, competition with immobilised ligand | 1 µM | remaining binding | 89% |
| CC(C)(O)[C@H]1CC[C@H](Nc2ccc3ncc(-c4cccc(C(F)(F)F)c4)n3n2)CC1 | enzyme activity, inhibitor | 1 µM | remaining activity | 90% |
| Cn1c2c(c3ccc(Cl)c(Cl)c31)C(C#N)C1(CCCCC1)NC2=O (racemic) | thermal stability, DSF | 10 µM | ΔTm | -0.2 °C |
| CN1CC(Oc2cnc(C#N)cc2-c2ccn3nc(NC(=O)C4CC4)cc3c2)C1 | enzyme activity, inhibitor | 1 µM | inhibition | 21% |
| O=C(O)[C@@H]1[C@@H](Cn2nnc3ccccc3c2=O)CC[C@H]1C(=O)c1ccc(OCCC2CCOCC2)cc1 | cell-free assay, competition with immobilised ligand | 1 µM | remaining binding | 100% |
| Cc1cc(NC(=O)c2cccc3cc(-c4cccc5[nH]nc(N)c45)ccc23)ccc1F | enzyme activity, inhibitor | 0.1 µM | activity vs control | 107% |
| Cn1c2c(c3ccc(Cl)c(Cl)c31)C(C#N)C1(CCOCC1)NC2=O (centres unmarked) | thermal stability, DSF | 10 µM | ΔTm | 0.2 °C |
| COc1cc2ncnc(Nc3ccc(F)c(Cl)c3)c2cc1OCCCN1CCOCC1 | cell-free assay | 0.5 µM | remaining signal | 103% |
| O=S(=O)(NC1CCC(c2cc(F)ccc2F)(S(=O)(=O)c2ccc(Cl)cc2)CC1)C(F)(F)F (centres unmarked) | cell-free assay, competition with immobilised ligand | 1 µM | remaining binding | 83% |
| COc1cc2c(Nc3ccc(Br)cc3F)ncnc2cc1OCC1CCN(C)CC1 | cell-free assay | 0.5 µM | remaining signal | 98.1% |
| Cc1ccc(C(=O)Nc2ccc(CN3CCN(C)CC3)c(C(F)(F)F)c2)cc1C#Cc1cnc2cccnn12 | enzyme activity, inhibitor | 23.5 nM | remaining activity | 97% |
| Cn1c2c(c3ccc(Cl)c(Cl)c31)C(C#N)C1(CCN(C(=O)OC(C)(C)C)CC1)NC2=O (racemic) | thermal stability, DSF | 10 µM | ΔTm | -0.1 °C |
| Cc1sc(C(=O)NC2COC2)cc1-n1cc(NC(=O)Nc2c(F)cccc2Cl)cn1 | enzyme activity, inhibitor | 10 µM | remaining activity | 91.3% |
| COc1cc2c(N3CCN(C(=O)Nc4ccc(OC(C)C)cc4)CC3)ncnc2cc1OCCCN1CCCCC1 | cell-free assay | 0.5 µM | remaining signal | 95% |
| Cc1ccc(NC(=O)c2ccc(C)c(C(F)(F)F)c2)cc1C#Cc1nn(C2CCC(O)CC2)c2ncnc(N)c12 (centres unmarked) | cell-free assay | 10 µM | remaining signal | 103% |
| CCS(=O)(=O)c1cc2cc(C[C@@](O)(CC(C)(C)c3ccc(F)cc3C(N)=O)C(F)(F)F)[nH]c2cn1 | cell-free assay, competition with immobilised ligand | 1 µM | remaining binding | 100% |
| COc1cc2ncnc(Nc3ccc(Oc4ccccc4)cc3C)c2cc1OC | enzyme activity, inhibitor | 1 µM | inhibition | 4% |
| Nc1ncnc2occ(-c3ccc(NC(=O)Nc4cc(C(F)(F)F)ccc4F)cc3)c12 | cell-free assay, inhibitor | 20 µM | remaining signal | 11% |
| CS(=O)(=O)CCNCc1ccc(-c2ccc3ncnc(Nc4ccc(OCc5cccc(F)c5)c(Cl)c4)c3c2)o1 | cell-free assay | 0.5 µM | remaining signal | 104% |
| NS(=O)(=O)c1cc(NC(=O)Cc2ccccc2)ccc1Oc1cccc(Cl)c1 | cell-free assay, competition with immobilised ligand | 1 µM | remaining binding | 74% |
| Cn1c2c(Cl)c(Cl)ccc2c2cc(N)[nH]c(=O)c21 | thermal stability, DSF | 10 µM | ΔTm | 0.1 °C |
| C[C@@H](c1cccc(C#N)c1)n1cc(Cl)cc(C(N)=O)c1=N | cell-free assay, competition with immobilised ligand | 1 µM | remaining binding | 100% |
| F[C@@H]1CCN(c2nccc(-c3cnn4ncccc34)n2)C1 | binding | 1 µM | remaining binding | 86% |
| Cn1c2c(c3ccc(Cl)c(Cl)c31)C(C#N)C(C)(C)NC2=O (centres unmarked) | thermal stability, DSF | 10 µM | ΔTm | 0.5 °C |
| CNC(=O)Nc1ccc2c(c1)CC[C@@]21OC(=O)N(CC(=O)N(Cc2ccc(F)cc2)[C@@H](C)C(F)(F)F)C1=O | cell-free assay, competition with immobilised ligand | 1 µM | remaining binding | 84% |
